Assay results reported in ChEMBL document CHEMBL4627290, “Synthesis and biological evaluation of chepraecoxin A derivatives as α-glucosidase inhibitors” (Bioorg Med Chem Lett, 2020).
Blank lines part the entries; values can stand above or below the molecule they belong to.

How the values were obtained:
[1] = Inhibition of alpha-glucosidase (unknown origin) at 500 uM relative to control; conditions: Homo sapiens
Method in brief: (§1)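 Single-point screen at 500 μM inhibitor, with acarbose as positive control. Derivatives exceeding 50% inhibition were taken on to a dose-response series at several concentrations to derive IC50. Values are mean ± SD, n = 3.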

[2] = Inhibition of alpha-glucosidase (unknown origin); parameters: species or system Homo sapiens; method in brief: as §1
[3] = Potency index, ratio of chepraecoxinA IC50 to test compound IC50 for inhibition of alpha-glucosidase (unknown origin); conditions: Homo sapiens
[4] = Non-competitve inhibition of alpha-glucosidase (unknown origin) by Dixon-plot analysis; parameters: species or system Homo sapiens
Method in brief: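 Kinetic study run at varied substrate concentrations. Inhibition type was assigned from a Lineweaver-Burk plot (Vm and Km compared), and the inhibition constant Ki was read from a Dixon plot.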

Compound: C=C1[C@H]2CC[C@@H]3[C@@](CC[C@H]4[C@@]3(C)[C@@H](OC(C)=O)CC[C@@]4(C)C(=O)O)(C2)[C@H]1O
inhibition [1]: 22.1%

Compound: CC(=O)O[C@H]1CC[C@@](C)(C(=O)O)[C@H]2CC[C@@]34C[C@H](CC[C@H]3[C@]12C)[C@@]1(CO1)C4
inhibition [1]: 9.6%

Compound: C=C1C(=O)[C@@]23CC[C@H]4[C@@](C)([C@@H](OC(C)=O)CC[C@@]4(C)C(=O)O)[C@@H]2CC[C@H]1C3
inhibition [1]: 18.6%

Compound: C=C1C[C@@]23CC[C@H]4[C@](C)([C@@H]2CC[C@H]1C3)[C@@H](O)CC[C@@]4(C)C(=O)O
inhibition [1]: 52%
IC50 [2]: 538 µM

Compound: C=C1C[C@@]23CC[C@H]4[C@@](C)([C@@H](OC(C)=O)CC[C@@]4(C)C(=O)O)[C@@H]2CC[C@H]1C3
inhibition [1]: 95%
IC50 [2]: 274 µM

Compound: C=C1C[C@@]23CC[C@H]4[C@@](C)(/C(=N/O)CC[C@@]4(C)C(=O)O)[C@@H]2CC[C@H]1C3
inhibition [1]: 77.2%
IC50 [2]: 330 µM

Compound: CCCCC/C=C/C(=O)O[C@H]1CC[C@@](C)(C(=O)O)[C@H]2CC[C@@]34C[C@H](CC[C@H]3[C@]12C)[C@@H](C)C4
inhibition [1]: 91.8%
IC50 [2]: 16.9 µM
Ratio IC50 [3]: 17

Compound: CCCCCCCC(=O)O[C@H]1CC[C@@](C)(C(=O)O)[C@H]2CC[C@@]34C[C@H](CC[C@H]3[C@]12C)[C@@H](C)C4
inhibition [1]: 95.5%
IC50 [2]: 22.8 µM

Compound: CCCCCCCCCCCCCCCCCC(=O)O[C@H]1CC[C@@](C)(C(=O)O)[C@H]2CC[C@@]34C[C@H](CC[C@H]3[C@]12C)[C@@H](C)C4
inhibition [1]: 94.2%
IC50 [2]: 32 µM

Compound: C[C@H]1C[C@@]23CC[C@H]4[C@@](C)([C@@H](OC(=O)/C=C/c5ccccc5)CC[C@@]4(C)C(=O)O)[C@@H]2CC[C@H]1C3
IC50 [2]: 17.1 µM
Ratio IC50 [3]: 17

Compound: C[C@H]1O[C@H](O[C@H]2[C@H](O)[C@@H](O)[C@@H](O[C@H]3[C@H](O)[C@@H](O)C(O)O[C@@H]3CO)O[C@@H]2CO)[C@H](O)[C@@H](O)[C@@H]1N[C@H]1C=C(CO)[C@@H](O)[C@H](O)[C@H]1O (stereo not given in full) [ACARBOSE]
inhibition [1]: 79.8%
IC50 [2]: 130 µM

Compound: CC(=O)O[C@H]1CC[C@@](C)(C(=O)O)[C@H]2CC[C@]34CC(=O)[C@@H](CC[C@H]3[C@]12C)C4
inhibition [1]: 78.8%
IC50 [2]: 262 µM

Compound: C=C1C[C@@]23CC[C@H]4[C@@](C)([C@@H](OC(C)=O)CC[C@@]4(C)C(=O)OC)[C@@H]2CC[C@H]1C3
inhibition [1]: 45.4%

Compound: CC(=O)O[C@H]1CC[C@@](C)(C(=O)O)[C@H]2CC[C@@]34C[C@H](CC[C@H]3[C@]12C)[C@@](O)(CO)C4
inhibition [1]: 7.5%

Now from value to molecule:

inhibition [1]: 11.4%
Compound: COC(=O)[C@]1(C)CC[C@H](OC(C)=O)[C@@]2(C)[C@@H]3CC[C@H]4C[C@@]3(CC[C@@H]21)C[C@@H]4C

inhibition [1]: 98.4%
IC50 [2]: 146 µM
Ratio IC50 [3]: 2
Compound: CC(=O)O[C@H]1CC[C@@](C)(C(=O)O)[C@H]2CC[C@@]34C[C@H](CC[C@H]3[C@]12C)[C@@H](C)C4

inhibition [1]: 13.2%
Compound: C[C@H]1C[C@@]23CC[C@H]4[C@@](C)(C(=O)CC[C@@]4(C)C(=O)O)[C@@H]2CC[C@H]1C3

inhibition [1]: 19.4%
Compound: C=C1C[C@@]23CC[C@H]4[C@@](C)(C(=O)CC[C@@]4(C)C(=O)O)[C@@H]2CC[C@H]1C3

inhibition [1]: 98%
IC50 [2]: 48.4 µM
Compound: CCCC(=O)O[C@H]1CC[C@@](C)(C(=O)O)[C@H]2CC[C@@]34C[C@H](CC[C@H]3[C@]12C)[C@@H](C)C4

Ki [4]: 19.4 µM
IC50 [2]: 16.1 µM
Ratio IC50 [3]: 17
Compound: C[C@H]1C[C@@]23CC[C@H]4[C@@](C)([C@@H](OC(=O)C5CCCCC5)CC[C@@]4(C)C(=O)O)[C@@H]2CC[C@H]1C3

IC50 [2]: 45.4 µM
Compound: C[C@H]1C[C@@]23CC[C@H]4[C@@](C)([C@@H](OC(=O)c5ccccc5)CC[C@@]4(C)C(=O)O)[C@@H]2CC[C@H]1C3

inhibition [1]: 17.8%
Compound: C[C@H]1C[C@@]23CC[C@H]4[C@@](C)([C@@H](OC(=O)CCC(=O)O)CC[C@@]4(C)C(=O)O)[C@@H]2CC[C@H]1C3

inhibition [1]: 93%
IC50 [2]: 71.4 µM
Compound: C[C@H]1C[C@@]23CC[C@H]4[C@@](C)([C@@H](OC(=O)c5cccnc5)CC[C@@]4(C)C(=O)O)[C@@H]2CC[C@H]1C3

inhibition [1]: 17.3%
Compound: C[C@H]1C[C@@]23CC[C@H]4[C@](C)([C@@H]2CC[C@H]1C3)[C@@H](O)CC[C@@]4(C)C(=O)O
